Measurements collected from several papers.
Compare with care: the assays were run in different laboratories.
Effect on: cell growth or viability

Compound | cell line | technique | time | IC50 [µM]
COc1ccc(N=C2SCC(=O)N2c2nnc(-c3ccc(C(F)(F)F)cc3N=C3SCC(=O)N3c3ccc(OC)cc3)s2)cc1 | WI-38 | MTT | – | 69.5
COc1cc(C2C3=C(COC3=O)N(CCO)c3cc4c(cc32)CCC4)cc(OC)c1OC (centres unmarked) | E0771 | ATP luminescence | 48 h | 0.039
CC(C)[C@@H]1NC(=O)/C(=C/c2cnc[nH]2)NC1=O | ASPC1 | SRB | – | > 15
OCc1ccc(-c2nn(Cc3ccccc3)c3ccccc23)o1 | HuCCT-1 | ATP luminescence | – | > 46
O=C1CS/C(=N\c2ccccc2O)N1c1nnc(-c2ccc(C(F)(F)F)cc2/N=C2\SCC(=O)N2c2ccccc2O)s1 | WI-38 | MTT | – | 32.3
CCCCC(=O)Nc1ccc(-c2ccc3ncn(CCC)c(=O)c3c2)c(F)n1 | HCC827 | CCK-8 | 72 h | 0.82
O=C1CS/C(=N\c2cc(C(F)(F)F)ccc2-c2nnc(N3C(=O)CS/C3=N\c3ccc(F)c(O)c3)s2)N1c1ccc(F)c(O)c1 | WI-38 | MTT | – | 20.3
OCc1ccc(-c2nn(Cc3ccncc3)c3ccccc23)o1 | HuCCT-1 | ATP luminescence | – | > 46
O=C(Nc1ccc(-c2ccc3ncn(Cc4ccc5c(c4)OCO5)c(=O)c3c2)cn1)c1ccccc1 | HCC827 | CCK-8 | 72 h | 8.81
COc1cccc2c1C(=O)c1c(O)c3c(c(O)c1C2=O)C[C@@](O)(C(=O)CO)C[C@@H]3O[C@H]1C[C@H](N)[C@H](O)[C@H](C)O1 | HaCaT | MTT | 72 h | 0.3
CCCn1cnc2ccc(-c3ccc(NC(=O)CC4CC4)nc3)cc2c1=O | HCC827 | CCK-8 | 72 h | 0.91
COc1cnccc1Cn1nc(-c2ccc(CO)o2)c2ccccc21 | HuCCT-1 | ATP luminescence | – | > 46
CCCCC(=O)Nc1ccc(-c2ccc3ncn(CCCC)c(=O)c3c2)cn1 | HCC827 | CCK-8 | 72 h | 0.13
O=C1CS/C(=N\c2cc(C(F)(F)F)ccc2-c2nnc(N3C(=O)CS/C3=N\c3cccc(Cl)c3)s2)N1c1cccc(Cl)c1 | WI-38 | MTT | – | 47.1
Nc1c([I+]c2ccccc2)c(=O)oc2ccccc12 | HaCaT | MTT | 48 h | 65.4
COc1cccc(Cn2nc(-c3ccc(CO)o3)c3ccccc32)c1 | HuCCT-1 | ATP luminescence | – | > 46
CNC(=O)c1ccccc1Nc1cc(Nc2ccc(N3CCOCC3)cc2OC)ncc1C(F)(F)F | ASPC1 | MTT | 48 h | 3.19
Cc1cccc([N+](=O)[O-])c1N=C1SCC(=O)N1c1nnc(-c2ccc(C(F)(F)F)cc2N=C2SCC(=O)N2c2c(C)cccc2[N+](=O)[O-])s1 | WI-38 | MTT | – | 67.5

Compound | cell line | technique | time | IC50 [µM]
COc1ncccc1Cn1nc(-c2ccc(CO)o2)c2ccccc21 | HuCCT-1 | ATP luminescence | – | > 46
CCCCn1cnc2ccc(-c3ccc(NC(=O)C4CCC4)nc3)cc2c1=O | HCC827 | CCK-8 | 72 h | 6.31
COc1cccc2c1C(=O)c1c(O)c3c(c(O)c1C2=O)C[C@@](O)(C(=O)CO)C[C@@H]3O[C@H]1C[C@H](N)[C@H](O)[C@H](C)O1 | WI-38 | MTT | – | 52.6
Cc1ccc(C(=O)Nc2ccc(-c3ccc4ncn(Cc5ccccc5)c(=O)c4c3)cn2)cc1 | HCC827 | CCK-8 | 72 h | > 10
CC1(P2(=O)CCCCC2)CCCCC1 | HaCaT | MTT | 72 h | > 100
C=CC(C)(C)c1[nH]cnc1/C=C1/NC(=O)[C@H](C(C)C)NC1=O | ASPC1 | SRB | – | > 15
NCc1ccc(-c2nn(Cc3ccccn3)c3cccnc23)o1 | HuCCT-1 | ATP luminescence | – | > 46
CCCCC(=O)Nc1ccc(-c2ccc3ncn(CCC)c(=O)c3c2)cn1 | HCC827 | CCK-8 | 72 h | 0.037
COc1cccc2c1C(=O)c1c(O)c3c(c(O)c1C2=O)C[C@@](O)(C(=O)CO)C[C@@H]3O[C@H]1C[C@H](N)[C@H](O)[C@H](C)O1 | HPAF-II | ATP luminescence | 72 h | 0.7
O=C1CSC(=Nc2cc(C(F)(F)F)ccc2-c2nnc(N3C(=O)CSC3=Nc3ccc([N+](=O)[O-])cc3)s2)N1c1ccc([N+](=O)[O-])cc1 | WI-38 | MTT | – | 77.3
CN1CCC(NC2CCc3[nH]c4c(C(N)=O)ccc(-c5ccccc5Cl)c4c3C2)CC1 (centres unmarked) | HuCCT-1 | – | 96 h | 0.00122
COc1cc(Cn2nc(-c3ccc(CO)o3)c3ccccc32)ccn1 | HuCCT-1 | ATP luminescence | – | > 46
COc1cccc2c1C(=O)c1c(O)c3c(c(O)c1C2=O)C[C@@](O)(C(=O)CO)C[C@@H]3O[C@H]1C[C@H](N)[C@H](O)[C@H](C)O1 | ASPC1 | SRB | – | 5.91
O=C1CS/C(=N\c2ccccc2Cl)N1c1nnc(-c2ccc(C(F)(F)F)cc2/N=C2\SCC(=O)N2c2ccccc2Cl)s1 | WI-38 | MTT | – | 49.2
COc1ccc(N=Nc2c(N)nn3c(-c4ccc(C)cc4)cc(-c4ccc(OCc5ccccc5)cc4)nc23)cc1 | WI-38 | MTT | 48 h | 47
CCCCn1cnc2ccc(-c3ccc(NC(=O)Nc4ccc(CC)cc4)nc3)cc2c1=O | HCC827 | CCK-8 | 72 h | > 10
Cc1nc(Nc2ncc(C(=O)Nc3c(C)cccc3Cl)s2)cc(N2CC[C@H](O)C2)n1 | OCI-LY19 | ATP luminescence | 72 h | > 10
